Measured values reported in ChEMBL document CHEMBL1629439, “High-throughput identification of antibacterials against methicillin-resistant Staphylococcus aureus (MRSA) and the transglycosylase” (Bioorg Med Chem, 2010).
Values after ≈ are worked out from the molar mass of the structure shown.

What was measured:
Staphylococcus aureus [1] = assay: Antimicrobial activity against oxacillin- and methicillin-resistant Staphylococcus aureus isolate Sa-OXA-R2 after 18 to 24 hrs by alamar blue assay; type: functional
In short: (§1)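 Broth microdilution per NCCLS standard, Mueller-Hinton broth, 8-point twofold dilutions; exponentially growing cells at 5 10^5 cells/ml with compound, 18–24 h at 37 C; 20% Alamar blue added, fluorescence read; MIC90 taken as lowest concentration preventing at least 90% growth.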

Acinetobacter baumannii = assay: Antimicrobial activity against Acinetobacter baumannii ATCC 49139 after 18 to 24 hrs by alamar blue assay; type: functional; conditions: Acinetobacter baumannii, ATCC 49139; read-out: MIC
In short: (§2)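 Broth microdilution per NCCLS in Mueller-Hinton broth, 8-point twofold dilutions, 384-well format. Exponential-phase cells at 5 × 10^5 cells/ml incubated with compound 18–24 h at 37 °C, then 20% Alamar blue added and fluorescence read. MIC90 taken as the lowest concentration preventing at least 90% bacterial growth.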

Serratia marcescens = assay: Antimicrobial activity against Serratia marcescens ATCC 14756 after 18 to 24 hrs by alamar blue assay; type: functional; conditions: Serratia marcescens, ATCC 14756; read-out: MIC; in short: as §2
Staphylococcus aureus [2] = assay: Antimicrobial activity against methicillin-resistant Staphylococcus aureus isolate NTUH4722 after 18 to 24 hrs by alamar blue assay; type: functional; in short: as §1
[3] = test system: Stenotrophomonas maltophilia; assay: Antimicrobial activity against Stenotrophomonas maltophilia ATCC 13637 after 18 to 24 hrs by alamar blue assay; type: functional; conditions: Stenotrophomonas maltophilia, ATCC 13637; read-out: MIC; in short: as §2
Pseudomonas aeruginosa = assay: Antimicrobial activity against Pseudomonas aeruginosa ATCC 25619 after 18 to 24 hrs by alamar blue assay; type: functional; conditions: Pseudomonas aeruginosa, ATCC 25619; read-out: MIC; in short: as §2
Staphylococcus aureus [4] = assay: Antimicrobial activity against Staphylococcus aureus ATCC 29213 after 18 to 24 hrs by alamar blue assay
[5] = test system: Mycolicibacterium smegmatis; assay: Antimicrobial activity against Mycobacterium smegmatis BCRC 11565 after 18 to 24 hrs by alamar blue assay; type: functional; conditions: Mycolicibacterium smegmatis, BCRC 11565; read-out: MIC; in short: as §2
Escherichia coli = assay: Antimicrobial activity against Escherichia coli ATCC […] after 18 to 24 hrs by alamar blue assay; type: functional; conditions: Escherichia coli; read-out: MIC; in short: as §2
Bacillus subtilis = assay: Antimicrobial activity against Bacillus subtilis ATCC 23857 after 18 to 24 hrs by alamar blue assay; type: functional; in short: as §2
Staphylococcus aureus [6] = assay: Antimicrobial activity against methicillin-resistant Staphylococcus aureus ATCC 33592 after 18 to 24 hrs by alamar blue assay; type: functional; conditions: Staphylococcus aureus, ATCC 33592; read-out: MIC; in short: as §1

Cc1ccc(-c2coc3c(C)c4oc(=O)c(CCC(=O)O)c(C)c4cc23)cc1
MIC (Staphylococcus aureus [1]): 2 µg/mL (≈ 5.31 µM) | MIC (Acinetobacter baumannii): > 256 µg/mL | MIC (Serratia marcescens): > 256 µg/mL | MIC (Staphylococcus aureus [2]): 1 µg/mL (≈ 2.66 µM) | MIC [3]: > 256 µg/mL | MIC (Pseudomonas aeruginosa): > 256 µg/mL | MIC (Staphylococcus aureus [4]): 1 µg/mL (≈ 2.66 µM) | MIC [5]: 1 µg/mL (≈ 2.66 µM) | MIC (Escherichia coli): > 256 µg/mL | MIC (Bacillus subtilis): > 64 µg/mL | MIC (Staphylococcus aureus [6]): 2 µg/mL (≈ 5.31 µM)

O=C(Nc1nnc(-c2ccc(Cl)cc2)o1)c1cccc(Br)c1
MIC (Staphylococcus aureus [1]): 2 µg/mL (≈ 5.28 µM) | MIC (Acinetobacter baumannii): > 256 µg/mL | MIC (Serratia marcescens): > 256 µg/mL | MIC (Staphylococcus aureus [2]): 2 µg/mL (≈ 5.28 µM) | MIC [3]: > 256 µg/mL | MIC (Pseudomonas aeruginosa): > 256 µg/mL | MIC (Staphylococcus aureus [4]): 0.5 µg/mL (≈ 1.32 µM) | MIC [5]: 0.5 µg/mL (≈ 1.32 µM) | MIC (Escherichia coli): > 256 µg/mL | MIC (Bacillus subtilis): 0.5 µg/mL (≈ 1.32 µM) | MIC (Staphylococcus aureus [6]): 0.5 µg/mL (≈ 1.32 µM)

O=C(Nc1nnc(-c2ccc(F)cc2)o1)c1ccc(Cl)s1
MIC (Staphylococcus aureus [1]): 1.2 µg/mL (≈ 3.71 µM) | MIC (Acinetobacter baumannii): > 256 µg/mL | MIC (Serratia marcescens): > 256 µg/mL | MIC (Staphylococcus aureus [2]): 1.2 µg/mL (≈ 3.71 µM) | MIC [3]: > 256 µg/mL | MIC (Pseudomonas aeruginosa): > 256 µg/mL | MIC (Staphylococcus aureus [4]): 1.2 µg/mL (≈ 3.71 µM) | MIC [5]: 0.5 µg/mL (≈ 1.54 µM) | MIC (Escherichia coli): > 256 µg/mL | MIC (Bacillus subtilis): 0.5 µg/mL (≈ 1.54 µM) | MIC (Staphylococcus aureus [6]): 1.2 µg/mL (≈ 3.71 µM)

CCc1c(C)nc(N2NC(C)=CC2NC(=O)c2ccccc2I)nc1O (stereo unspecified)
MIC (Staphylococcus aureus [1]): 0.5 µg/mL (≈ 1.07 µM) | MIC (Acinetobacter baumannii): > 256 µg/mL | MIC (Serratia marcescens): > 256 µg/mL | MIC (Staphylococcus aureus [2]): 0.5 µg/mL (≈ 1.07 µM) | MIC [3]: > 256 µg/mL | MIC (Pseudomonas aeruginosa): > 256 µg/mL | MIC (Staphylococcus aureus [4]): 0.5 µg/mL (≈ 1.07 µM) | MIC [5]: 0.25 µg/mL (≈ 0.537 µM) | MIC (Escherichia coli): > 256 µg/mL | MIC (Bacillus subtilis): 0.25 µg/mL (≈ 0.537 µM) | MIC (Staphylococcus aureus [6]): 1 µg/mL (≈ 2.15 µM)

O=C(Nc1nnc(-c2ccc(F)cc2)o1)c1cccc(Cl)c1
MIC (Staphylococcus aureus [1]): 4 µg/mL (≈ 12.6 µM) | MIC (Acinetobacter baumannii): > 256 µg/mL | MIC (Serratia marcescens): > 256 µg/mL | MIC (Staphylococcus aureus [2]): 1 µg/mL (≈ 3.15 µM) | MIC [3]: > 256 µg/mL | MIC (Pseudomonas aeruginosa): > 256 µg/mL | MIC (Staphylococcus aureus [4]): 1 µg/mL (≈ 3.15 µM) | MIC [5]: 0.5 µg/mL (≈ 1.57 µM) | MIC (Escherichia coli): > 256 µg/mL | MIC (Bacillus subtilis): 0.5 µg/mL (≈ 1.57 µM) | MIC (Staphylococcus aureus [6]): 0.5 µg/mL (≈ 1.57 µM)

Cc1ccc(NS(=O)(=O)c2ccc3c(c2)NCC(C)C(=O)S3)c(Br)c1 (stereo unspecified)
MIC (Staphylococcus aureus [1]): > 64 µg/mL | MIC (Acinetobacter baumannii): > 256 µg/mL | MIC (Serratia marcescens): > 256 µg/mL | MIC (Staphylococcus aureus [2]): 16 µg/mL (≈ 36.3 µM) | MIC [3]: > 256 µg/mL | MIC (Pseudomonas aeruginosa): > 256 µg/mL | MIC (Staphylococcus aureus [4]): 2 µg/mL (≈ 4.53 µM) | MIC [5]: > 64 µg/mL | MIC (Escherichia coli): > 256 µg/mL | MIC (Bacillus subtilis): < 0.03 µg/mL | MIC (Staphylococcus aureus [6]): 8 µg/mL (≈ 18.1 µM)

Cc1c(CC(=O)N2CCC[C@H]2C(=O)O)c(=O)oc2c(C)c3occ(-c4ccc(Cl)cc4)c3cc12
MIC (Staphylococcus aureus [1]): 0.6 µg/mL (≈ 1.25 µM) | MIC (Acinetobacter baumannii): > 256 µg/mL | MIC (Serratia marcescens): > 256 µg/mL | MIC (Staphylococcus aureus [2]): 0.3 µg/mL (≈ 0.625 µM) | MIC [3]: > 256 µg/mL | MIC (Pseudomonas aeruginosa): > 256 µg/mL | MIC (Staphylococcus aureus [4]): 0.3 µg/mL (≈ 0.625 µM) | MIC [5]: 1 µg/mL (≈ 2.08 µM) | MIC (Escherichia coli): > 256 µg/mL | MIC (Bacillus subtilis): > 64 µg/mL | MIC (Staphylococcus aureus [6]): 0.3 µg/mL (≈ 0.625 µM)

CCOC(=O)c1c(NC(=O)c2ccc([N+](=O)[O-])o2)sc2c1CCN(C(C)=O)C2
MIC (Staphylococcus aureus [1]): 1 µg/mL (≈ 2.45 µM) | MIC (Acinetobacter baumannii): 12 µg/mL (≈ 29.5 µM) | MIC (Serratia marcescens): 32 µg/mL (≈ 78.5 µM) | MIC (Staphylococcus aureus [2]): 1 µg/mL (≈ 2.45 µM) | MIC [3]: 32 µg/mL (≈ 78.5 µM) | MIC (Pseudomonas aeruginosa): 128 µg/mL (≈ 314 µM) | MIC (Staphylococcus aureus [4]): 1 µg/mL (≈ 2.45 µM) | MIC [5]: 0.5 µg/mL (≈ 1.23 µM) | MIC (Escherichia coli): 256 µg/mL (≈ 628 µM) | MIC (Bacillus subtilis): 0.06 µg/mL (≈ 0.147 µM) | MIC (Staphylococcus aureus [6]): 4 µg/mL (≈ 9.82 µM)

NC(=O)c1ccsc1NC(=O)c1ccc([N+](=O)[O-])o1
MIC (Staphylococcus aureus [1]): 0.25 µg/mL (≈ 0.889 µM) | MIC (Acinetobacter baumannii): 12 µg/mL (≈ 42.7 µM) | MIC (Serratia marcescens): 32 µg/mL (≈ 114 µM) | MIC (Staphylococcus aureus [2]): 0.25 µg/mL (≈ 0.889 µM) | MIC [3]: 32 µg/mL (≈ 114 µM) | MIC (Pseudomonas aeruginosa): 128 µg/mL (≈ 455 µM) | MIC (Staphylococcus aureus [4]): 2 µg/mL (≈ 7.11 µM) | MIC [5]: 0.5 µg/mL (≈ 1.78 µM) | MIC (Escherichia coli): 256 µg/mL (≈ 910 µM) | MIC (Bacillus subtilis): 0.06 µg/mL (≈ 0.213 µM) | MIC (Staphylococcus aureus [6]): 0.25 µg/mL (≈ 0.889 µM)

CCOc1ccccc1N(C)S(=O)(=O)c1ccc2c(c1)NC(=O)C(C)S2 (stereo unspecified)
MIC (Staphylococcus aureus [1]): > 64 µg/mL | MIC (Acinetobacter baumannii): > 256 µg/mL | MIC (Serratia marcescens): > 256 µg/mL | MIC (Staphylococcus aureus [2]): 8 µg/mL (≈ 20.4 µM) | MIC [3]: > 256 µg/mL | MIC (Pseudomonas aeruginosa): > 256 µg/mL | MIC (Staphylococcus aureus [4]): 4 µg/mL (≈ 10.2 µM) | MIC [5]: > 64 µg/mL | MIC (Escherichia coli): > 256 µg/mL | MIC (Bacillus subtilis): < 0.03 µg/mL | MIC (Staphylococcus aureus [6]): 8 µg/mL (≈ 20.4 µM)

O=C(Nc1ccc(Cl)cc1)c1cc(Br)ccc1NS(=O)(=O)c1ccc(Cl)cc1
MIC (Staphylococcus aureus [1]): 0.5 µg/mL (≈ 1 µM) | MIC (Acinetobacter baumannii): > 256 µg/mL | MIC (Serratia marcescens): > 256 µg/mL | MIC (Staphylococcus aureus [2]): 0.25 µg/mL (≈ 0.5 µM) | MIC [3]: > 256 µg/mL | MIC (Pseudomonas aeruginosa): > 256 µg/mL | MIC (Staphylococcus aureus [4]): 0.25 µg/mL (≈ 0.5 µM) | MIC [5]: > 64 µg/mL | MIC (Escherichia coli): > 256 µg/mL | MIC (Bacillus subtilis): < 0.03 µg/mL | MIC (Staphylococcus aureus [6]): 0.25 µg/mL (≈ 0.5 µM)
